Measurements gathered from unrelated publications.
Protocols differ between the studies behind these lines.
Target: Citron Rho-interacting kinase (CIT, Homo sapiens, UniProt O14578)

SMILES	test	conditions	measurement	value
CO[C@@H]1[C@H](N(C)C(=O)c2ccccc2)C[C@H]2O[C@]1(C)n1c3ccccc3c3c4c(c5c6ccccc6n2c5c31)C(=O)NC4	enzyme activity, inhibitor	1 µM	inhibition	0%
CN1CCN(C(=O)c2ccc(NC(=O)Nc3ccc(N(C)c4ccnc(Nc5ccc(CS(C)(=O)=O)cc5)n4)cc3)cc2)CC1	binding, competition with immobilised ligand	1 µM	remaining binding	79%
COc1ccc2oc(-c3ccc4nc(N)oc4c3)c/c(=N\c3ccccc3NC(=O)CCN)c2c1	binding	1 µM	remaining binding	92%
CC#CC(=O)N1CCC[C@H]1c1nc(-c2ccc(C(=O)Nc3ccccn3)cc2)c2c(N)nccn12	enzyme activity, inhibitor	1 µM	inhibition	1%
CC(C)S(=O)(=O)c1ccc2nccc(Nc3ccc4sc(C5CCCC5)nc4c3)c2c1	enzyme activity, inhibitor	1 µM	activity vs control	113%
Cc1ccc(NC(=O)c2ccnc(C(F)(F)F)c2)cc1-c1cc(OCCO)nc(N2CCOCC2)c1	binding, competition with immobilised ligand	1 µM	remaining binding	96%
C1=C/COCc2cc(ccc2OCCN2CCCC2)Nc2nccc(n2)-c2cccc(c2)COC/1	cell-free assay	0.1 µM	remaining signal	72%
CCCCC(=O)Nc1ccc(-c2ccc3ncn(CCC)c(=O)c3c2)cn1	binding, competition with immobilised ligand	0.5 µM	remaining binding	83%
